In ChEMBL document CHEMBL5260822, “Structure-based design and synthesis of 2,4-diaminopyrimidines as EGFR L858R/T790M selective inhibitors for NSCLC” (Eur J Med Chem, 2017):

What was measured:
[1] = target: Epidermal growth factor receptor (Homo sapiens, UniProt P00533, L858R/T790M); assay: Inhibition of EGFR L858R/T790M mutant (unknown origin) expressed in baculovirus expression system by ELISA
[2] = target: Epidermal growth factor receptor (Homo sapiens, UniProt P00533, T790M); assay: Inhibition of EGFR T790M mutant (unknown origin) expressed in baculovirus expression system by ELISA
[3] = target: Epidermal growth factor receptor (Homo sapiens, UniProt P00533); assay: Inhibition of wild type EGFR (unknown origin) expressed in baculovirus expression system by ELISA
NCI-H1975 = assay: Antiproliferative activity against human NCI-H1975 cells harboring EGFR L858R/T790M double mutant assessed as inhibition of cell proliferation incubated for 72 hrs by sulforhodamine B colorimetric assay; assay type: functional, cell-based; details: NCI-H1975, 72 h
A-431 = assay: Antiproliferative activity against human A-431 cells harboring wild type EGFR assessed as inhibition of cell proliferation incubated for 72 hrs by sulforhodamine B colorimetric assay; assay type: functional, cell-based; details: A-431, 72 h
Homo sapiens = species: Homo sapiens; assay: Selectivity ratio, ratio of IC50 for inhibition of wild type EGFR (unknown origin) to IC50 for inhibition of EGFR L858R/T790M mutant (unknown origin)
Procedure, shortened: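 EGFR WT and L858R/T790M kinase domains expressed in a baculovirus system and purified on Ni-NTA. Kinase activity measured by ELISA-based EGFR tyrosine kinase assay; at least three independent determinations, mean ± SD.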

Epidermal growth factor receptor (Homo sapiens, UniProt P00533, T790M), sequence (P00533 25-1210 T790M limits assumed): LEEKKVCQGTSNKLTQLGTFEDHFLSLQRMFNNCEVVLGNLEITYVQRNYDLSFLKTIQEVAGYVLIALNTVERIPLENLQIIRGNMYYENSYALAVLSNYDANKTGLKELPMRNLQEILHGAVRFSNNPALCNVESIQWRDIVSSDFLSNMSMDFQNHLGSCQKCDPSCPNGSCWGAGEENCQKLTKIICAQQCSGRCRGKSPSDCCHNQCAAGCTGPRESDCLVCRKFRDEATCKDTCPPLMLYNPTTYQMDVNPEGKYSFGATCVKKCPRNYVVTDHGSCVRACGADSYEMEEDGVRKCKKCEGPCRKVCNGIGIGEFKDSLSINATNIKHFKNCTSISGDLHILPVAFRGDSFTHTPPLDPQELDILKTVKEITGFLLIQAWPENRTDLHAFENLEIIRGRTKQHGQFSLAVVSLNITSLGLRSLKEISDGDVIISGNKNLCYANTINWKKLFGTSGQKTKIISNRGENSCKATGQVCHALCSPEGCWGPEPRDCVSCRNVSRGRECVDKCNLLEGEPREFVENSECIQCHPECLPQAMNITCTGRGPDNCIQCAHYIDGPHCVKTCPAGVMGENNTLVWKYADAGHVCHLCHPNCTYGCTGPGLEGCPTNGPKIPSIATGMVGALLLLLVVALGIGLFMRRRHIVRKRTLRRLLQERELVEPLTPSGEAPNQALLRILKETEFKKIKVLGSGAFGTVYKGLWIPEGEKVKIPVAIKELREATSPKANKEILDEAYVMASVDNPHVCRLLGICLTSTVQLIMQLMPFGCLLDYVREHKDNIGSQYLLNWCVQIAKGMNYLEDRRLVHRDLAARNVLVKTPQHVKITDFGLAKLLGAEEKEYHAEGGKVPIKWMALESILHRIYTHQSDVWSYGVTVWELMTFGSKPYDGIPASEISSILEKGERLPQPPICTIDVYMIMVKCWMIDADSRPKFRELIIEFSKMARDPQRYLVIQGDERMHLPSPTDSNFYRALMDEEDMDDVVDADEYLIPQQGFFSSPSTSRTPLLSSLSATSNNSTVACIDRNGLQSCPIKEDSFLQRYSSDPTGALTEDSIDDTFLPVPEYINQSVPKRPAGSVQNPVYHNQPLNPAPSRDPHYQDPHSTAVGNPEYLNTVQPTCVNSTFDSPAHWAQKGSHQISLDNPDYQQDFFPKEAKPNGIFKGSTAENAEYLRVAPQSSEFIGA
Epidermal growth factor receptor (Homo sapiens, UniProt P00533), sequence (P00533 whole entry): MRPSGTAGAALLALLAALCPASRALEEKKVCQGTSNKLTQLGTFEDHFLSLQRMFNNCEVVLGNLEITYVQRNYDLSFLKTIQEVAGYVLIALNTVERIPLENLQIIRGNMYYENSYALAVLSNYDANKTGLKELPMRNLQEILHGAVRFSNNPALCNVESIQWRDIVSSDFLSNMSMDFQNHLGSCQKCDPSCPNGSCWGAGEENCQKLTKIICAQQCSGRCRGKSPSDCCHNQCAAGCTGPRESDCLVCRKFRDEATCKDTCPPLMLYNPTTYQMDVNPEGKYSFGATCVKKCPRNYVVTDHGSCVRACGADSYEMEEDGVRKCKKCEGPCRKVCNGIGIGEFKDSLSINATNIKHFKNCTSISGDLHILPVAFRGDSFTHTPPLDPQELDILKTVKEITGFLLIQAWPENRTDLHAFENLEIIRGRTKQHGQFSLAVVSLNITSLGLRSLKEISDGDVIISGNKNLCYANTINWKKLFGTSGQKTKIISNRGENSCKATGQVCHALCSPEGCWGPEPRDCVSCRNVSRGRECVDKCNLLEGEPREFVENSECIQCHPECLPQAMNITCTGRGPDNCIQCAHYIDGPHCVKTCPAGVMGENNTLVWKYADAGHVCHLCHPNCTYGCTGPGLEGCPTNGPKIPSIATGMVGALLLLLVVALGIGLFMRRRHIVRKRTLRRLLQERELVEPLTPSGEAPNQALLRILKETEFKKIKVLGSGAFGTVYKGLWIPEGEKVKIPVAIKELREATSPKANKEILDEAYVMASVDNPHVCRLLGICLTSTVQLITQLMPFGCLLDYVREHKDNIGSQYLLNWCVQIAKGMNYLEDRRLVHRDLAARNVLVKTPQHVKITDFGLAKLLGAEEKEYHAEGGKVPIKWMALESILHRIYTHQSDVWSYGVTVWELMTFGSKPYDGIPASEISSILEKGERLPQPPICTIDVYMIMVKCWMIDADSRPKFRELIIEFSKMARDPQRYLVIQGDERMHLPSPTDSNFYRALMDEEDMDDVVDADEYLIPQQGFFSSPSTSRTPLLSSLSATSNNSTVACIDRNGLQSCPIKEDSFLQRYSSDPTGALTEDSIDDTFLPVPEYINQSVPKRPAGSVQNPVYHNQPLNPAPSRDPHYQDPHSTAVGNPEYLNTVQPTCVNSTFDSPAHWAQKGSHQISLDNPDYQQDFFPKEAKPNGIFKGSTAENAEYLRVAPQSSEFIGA
Epidermal growth factor receptor (Homo sapiens, UniProt P00533, L858R/T790M), sequence (P00533 25-1210 T790M/L858R limits assumed): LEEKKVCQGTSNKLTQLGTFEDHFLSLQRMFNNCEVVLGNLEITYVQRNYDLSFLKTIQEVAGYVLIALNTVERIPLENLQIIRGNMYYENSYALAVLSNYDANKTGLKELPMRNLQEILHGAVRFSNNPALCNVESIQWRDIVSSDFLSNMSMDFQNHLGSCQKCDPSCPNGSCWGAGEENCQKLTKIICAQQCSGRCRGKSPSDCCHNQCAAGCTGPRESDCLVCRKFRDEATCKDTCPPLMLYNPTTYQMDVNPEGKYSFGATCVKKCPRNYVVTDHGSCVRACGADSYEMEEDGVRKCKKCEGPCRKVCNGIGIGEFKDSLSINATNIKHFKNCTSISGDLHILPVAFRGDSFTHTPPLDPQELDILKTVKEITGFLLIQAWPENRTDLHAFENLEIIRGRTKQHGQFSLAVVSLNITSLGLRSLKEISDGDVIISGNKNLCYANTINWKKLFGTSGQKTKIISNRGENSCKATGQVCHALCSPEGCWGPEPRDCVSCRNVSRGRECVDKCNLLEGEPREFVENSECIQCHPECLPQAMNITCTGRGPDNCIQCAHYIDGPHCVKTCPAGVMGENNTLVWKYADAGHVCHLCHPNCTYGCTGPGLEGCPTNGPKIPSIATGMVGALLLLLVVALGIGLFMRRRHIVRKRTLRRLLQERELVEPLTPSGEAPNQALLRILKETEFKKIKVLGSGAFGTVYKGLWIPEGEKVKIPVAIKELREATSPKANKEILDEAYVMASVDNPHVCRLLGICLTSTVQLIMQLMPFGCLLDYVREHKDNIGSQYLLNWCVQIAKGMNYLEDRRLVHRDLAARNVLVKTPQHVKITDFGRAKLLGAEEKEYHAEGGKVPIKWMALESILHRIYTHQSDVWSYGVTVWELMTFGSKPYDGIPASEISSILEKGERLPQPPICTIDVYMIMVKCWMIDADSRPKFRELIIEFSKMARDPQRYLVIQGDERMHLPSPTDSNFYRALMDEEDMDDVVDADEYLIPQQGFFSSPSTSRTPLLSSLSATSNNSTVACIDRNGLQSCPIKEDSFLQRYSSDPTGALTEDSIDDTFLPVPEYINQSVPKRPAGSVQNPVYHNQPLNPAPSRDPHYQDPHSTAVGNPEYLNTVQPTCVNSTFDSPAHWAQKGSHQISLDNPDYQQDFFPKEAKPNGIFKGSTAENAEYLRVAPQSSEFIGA

CN1CCN(c2ccc(Nc3ncc(C(F)(F)F)c(Nc4ccc5[nH]ccc5c4)n3)cc2)CC1
IC50 [1]: 121 nM | IC50 [2]: 102 nM | IC50 [3]: > 1000 nM

COc1cnc(Nc2ccc(N3CCN(C)CC3)cc2)nc1Nc1ccc2[nH]ccc2c1
IC50 [1]: 155 nM | IC50 [2]: 224 nM | IC50 [3]: > 1000 nM

C=CC(=O)Nc1cc(Nc2ncc(Br)c(Nc3ccc4cc[nH]c4c3)n2)ccc1N(C)CCN(C)C
IC50 (NCI-H1975): 111 nM | IC50 (A-431): 143 nM | IC50 [1]: 200 nM | IC50 [3]: 8.7 nM

C=CC(=O)Nc1cc(Nc2ncc(Br)c(Nc3ccc4ccn(C)c4c3)n2)ccc1N1CCN(C)CC1
IC50 (NCI-H1975): 190 nM | IC50 (A-431): 200 nM

CN1CCN(c2ccc(Nc3ncc(Br)c(Nc4ccc5[nH]ccc5c4)n3)cc2)CC1
Ratio IC50 (Homo sapiens): 23 | IC50 [1]: 35 nM | IC50 [2]: 53 nM | IC50 [3]: > 1000 nM

CC(=O)N1CCc2cc(Nc3nc(Nc4ccc(N5CCN(C)CC5)cc4)ncc3Br)ccc21
Ratio IC50 (Homo sapiens): 2 | IC50 [1]: 6000 nM | IC50 [3]: 14300 nM

CN1CCN(c2ccc(Nc3ncc(Br)c(Nc4ccc5c(c4)CCC5)n3)cc2)CC1
Ratio IC50 (Homo sapiens): 194 | IC50 [1]: 35 nM | IC50 [3]: 6800 nM

CN1CCN(c2ccc(Nc3ncc(Br)c(Nc4ccc5ncccc5c4)n3)cc2)CC1
IC50 [1]: 7800 nM | IC50 [3]: > 10000 nM

C=CC(=O)Nc1cc(Nc2ncc(Br)c(Nc3ccc4c(c3)CCC4)n2)ccc1N1CCN(C)CC1
IC50 (NCI-H1975): 306 nM | IC50 (A-431): 135 nM | IC50 [1]: 27.7 nM | IC50 [3]: 466 nM

C=CC(=O)Nc1cc(Nc2ncc(Br)c(Nc3ccc4cc[nH]c4c3)n2)ccc1N1CCN(C)CC1
IC50 (NCI-H1975): 451 nM | IC50 (A-431): 108 nM | IC50 [1]: 16.4 nM | IC50 [3]: 234 nM

CN1CCN(c2ccc(Nc3ncc(Br)c(Nc4ccc5cc[nH]c5c4)n3)cc2)CC1
Ratio IC50 (Homo sapiens): 74 | IC50 [1]: 19 nM | IC50 [3]: 1400 nM

CN1CCN(c2ccc(Nc3ncc(Br)c(Nc4ccc5[nH]ncc5c4)n3)cc2)CC1
Ratio IC50 (Homo sapiens): 10 | IC50 [1]: 39 nM | IC50 [3]: 393 nM

CC(=O)N1CCc2ccc(Nc3nc(Nc4ccc(N5CCN(C)CC5)cc4)ncc3Br)cc21
IC50 [1]: 8600 nM | IC50 [3]: 5700 nM

CN1CCN(c2ccc(Nc3nccc(Nc4ccc5[nH]ccc5c4)n3)cc2)CC1
IC50 [1]: 220 nM | IC50 [2]: 100 nM | IC50 [3]: 49 nM

CN1CCN(c2ccc(Nc3ncc(Br)c(Nc4ccc5[nH]c(Cc6cccc(F)c6)cc5c4)n3)cc2)CC1
Ratio IC50 (Homo sapiens): 7 | IC50 [1]: 49 nM | IC50 [3]: 325 nM

C=CC(=O)Nc1cc(Nc2ncc(Br)c(Nc3ccc4c(c3)CCC4)n2)ccc1N(C)CCN(C)C
IC50 (NCI-H1975): 106 nM | IC50 (A-431): 256 nM | IC50 [1]: 0.6 nM | IC50 [3]: 26.2 nM

Cc1cnc(Nc2ccc(N3CCN(C)CC3)cc2)nc1Nc1ccc2[nH]ccc2c1
IC50 [1]: 171 nM | IC50 [2]: 197 nM | IC50 [3]: > 1000 nM

CN1CCN(c2ccc(Nc3ncc(Cl)c(Nc4ccc5[nH]ccc5c4)n3)cc2)CC1
IC50 [1]: 46 nM | IC50 [2]: 105 nM | IC50 [3]: 557 nM

C=CC(=O)Nc1cccc(Oc2nc(Nc3ccc(N4CCN(C)CC4)cc3OC)ncc2Cl)c1
IC50 (NCI-H1975): 128 nM | IC50 (A-431): 1300 nM

CN1CCN(c2ccc(Nc3ncc(F)c(Nc4ccc5[nH]ccc5c4)n3)cc2)CC1
IC50 [1]: 181 nM | IC50 [2]: 232 nM | IC50 [3]: > 1000 nM

CN1CCN(c2ccc(Nc3ncc(Br)c(Nc4ccc5ccn(C)c5c4)n3)cc2)CC1
Ratio IC50 (Homo sapiens): 62 | IC50 [1]: 21 nM | IC50 [3]: 1300 nM

CN1CCN(c2ccc(Nc3ncc([N+](=O)[O-])c(Nc4ccc5[nH]ccc5c4)n3)cc2)CC1
IC50 [1]: 906 nM | IC50 [2]: > 1000 nM | IC50 [3]: > 1000 nM

CN1CCN(c2ccc(Nc3ncc(Br)c(Nc4ccc5cn[nH]c5c4)n3)cc2)CC1
Ratio IC50 (Homo sapiens): 26 | IC50 [1]: 43 nM | IC50 [3]: 1100 nM

CN1CCN(c2ccc(Nc3ncc(Br)c(Nc4ccc5nccnc5c4)n3)cc2)CC1
Ratio IC50 (Homo sapiens): 2 | IC50 [1]: 236 nM | IC50 [3]: 408 nM
